# Results collected from several papers.
# Each line is one published result; the experiments were not run side by side.
# Target: Serine/threonine-protein kinase Nek11 (NEK11, Homo sapiens, UniProt Q8NG66)
# Sequence (Q8NG66 1-645, as in one of the studies): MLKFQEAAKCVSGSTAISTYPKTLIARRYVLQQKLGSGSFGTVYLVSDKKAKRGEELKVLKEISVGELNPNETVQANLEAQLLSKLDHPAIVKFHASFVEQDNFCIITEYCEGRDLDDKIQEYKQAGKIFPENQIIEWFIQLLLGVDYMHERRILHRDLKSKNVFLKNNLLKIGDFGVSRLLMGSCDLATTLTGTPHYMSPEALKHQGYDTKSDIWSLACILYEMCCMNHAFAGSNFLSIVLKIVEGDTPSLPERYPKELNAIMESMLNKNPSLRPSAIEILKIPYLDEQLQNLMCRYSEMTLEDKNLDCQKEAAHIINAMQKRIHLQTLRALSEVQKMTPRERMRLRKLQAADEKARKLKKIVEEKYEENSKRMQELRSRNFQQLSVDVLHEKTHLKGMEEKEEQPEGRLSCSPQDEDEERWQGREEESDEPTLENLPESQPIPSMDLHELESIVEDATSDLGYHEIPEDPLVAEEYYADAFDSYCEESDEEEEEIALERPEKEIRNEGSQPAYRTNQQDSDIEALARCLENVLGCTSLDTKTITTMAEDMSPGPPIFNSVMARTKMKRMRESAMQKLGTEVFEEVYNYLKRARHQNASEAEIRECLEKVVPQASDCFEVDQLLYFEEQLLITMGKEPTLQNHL
Structure (SMILES),test,setting,remaining binding
O=C(c1ccc(Nc2ncc(Cl)c(-c3cc4ccccc4s3)n2)cc1)N1CCC(N2CCCC2)CC1,"binding, competition with immobilised ligand",1 µM,80%
COCCOc1nc(-c2ccc(Cl)nc2)nc2c1CN(C(=O)c1ncn3ccccc13)CC2,"cell-free assay, competition with immobilised ligand",0.1 µM,100%
Cc1cnn2ncc(-c3ccnc(N(C)C)n3)c2c1,binding,1 µM,98%
Nc1ncc2c(n1)-c1c([nH]c3ccc(C#CC4CC4)cc13)CCCC2,"binding, competition with immobilised ligand",1 µM,84%
O=C(NCCCN1CCOCC1)c1ccc(Nc2ncc(Cl)c(-c3ccc(Cl)s3)n2)cc1,"binding, competition with immobilised ligand",1 µM,88%
COc1ccc2c(c1)O[C@@H](c1ccc(OC)c(OC)c1)C[C@H]2NC(=O)C1(c2ccc3c(c2)OC(F)(F)O3)CC1,"cell-free assay, competition with immobilised ligand",1 µM,83%
c1cncc(-c2cccc(Nc3nccc(NC4CCCCC4)n3)c2)c1,"binding, competition with immobilised ligand",10 µM,100%
F[C@@H]1CCN(c2nccc(-c3cnn4ncccc34)n2)C1,binding,1 µM,100%
CNC(=O)[C@@H]1CC[C@@H](n2c(-c3ccc4cnccc4c3)nc3ccc(C(=O)NCc4cccc(C(N)=O)c4)cc32)C1,"binding, competition with immobilised ligand",1 µM,100%
Cc1cc(C)c(-n2ccn3nc(-c4cccnc4)cc23)cc1NC(=O)c1cc(C#N)cc(S(F)(F)(F)(F)F)c1,"cell-free assay, competition with immobilised ligand",0.1 µM,86.1%
O=C(c1ccc(Nc2nccc(-c3cc4ccccc4s3)n2)cc1)N1CCC(N2CCCC2)CC1,"binding, competition with immobilised ligand",1 µM,78%
c1cnn2ncc(-c3ccnc(N4CCC45COC5)n3)c2c1,binding,1 µM,89%
Cn1nc(C(F)(F)F)cc1-c1cnc(N2CCc3cc(S(=O)(=O)Nc4c(F)cc(Cl)cc4F)cc(N4CCCC4=O)c32)nc1,"cell-free assay, competition with immobilised ligand",1 µM,78%
COc1cnc(Nc2cccc(S(N)(=O)=O)c2)nc1N1CCN(c2ccccc2)C(=O)C1,"binding, competition with immobilised ligand",1 µM,90%
O=C(Nc1c[nH]nc1C(=O)NC1CCNCC1)c1cc(F)cc(F)c1,"binding, competition with immobilised ligand",1 µM,91%
CN(C)c1nccc(-c2cnc3ncccn23)n1,binding,1 µM,81%
CCN1CCN(Cc2ccc(C(=O)Nc3ccc(C)c(Oc4ccc5c(c4)CC(=O)N5)c3)cc2C(F)(F)F)CC1,"binding, competition with immobilised ligand",1 µM,100%
O=C(NCCCC1CCCCC1)c1ccc(CNC(=O)c2cnn(-c3ccccc3)c2C(F)(F)F)cc1,"cell-free assay, competition with immobilised ligand",0.1 µM,100%
N[C@@H]1CCN(c2nccc(-c3cnn4ncccc34)n2)C1,binding,1 µM,100%
CNCc1ccccc1-c1csc([C@H](C)Nc2nc(C)nc3cc(OC)c(OC)cc23)c1,"cell-free assay, competition with immobilised ligand",1 µM,100%
CN(CCCC(F)(F)F)c1nccc(-c2cnn3ncccc23)n1,binding,1 µM,100%
